“Also recorded” adds a separate entry of the source. Marks after values point to notes of the source that are not given here.
Legend:
[1] = tested on: interleukin 6 (IL6); assay: Interleukin 6 in plasma, CSF and tissue exudate; format: in vivo, human
How it was run: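 Osteoarthritis patients (59–77 y) undergoing hip arthroplasty under spinal bupivacaine, given oral test compound 120 mg or placebo at 6:30 a.m. on surgery day and next day. Plasma and CSF sampled predose and 1.5–48 h; drain exudate collected over 60 min before 4–48 h, centrifuged, frozen −30 °C. IL6 by ELISA (LOQ 7.8 pg/mL); partial AUCs by linear trapezoidal rule.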

[2] = Post-operative consumption of intrathecal bupivacaine and piritramide; format: in vivo, human
How it was run: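 After spinal bupivacaine 0.5% via lumbar intrathecal catheter, 0.01% bupivacaine infused intrathecally at 4–6 mL/h plus patient-controlled boluses up to 1 mL every 10 min, 4-h lockout 40 mL. Breakthrough pain: piritramide i.v. up to 5 mg (s.c. up to 15 mg). Total consumption, requests, delivered boluses and request times recorded. Patient lacking catheter excluded.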

[3] = tested on: prostaglandin E2 (PGE2); assay: Prostaglandin E2 in tissue exudate, plasma and CSF; format: in vivo, human
How it was run: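 Hip-arthroplasty patients dosed orally with 120 mg test compound or placebo on surgery day and next day. Drain exudate collected over 60 min before 4, 8, 12, 24, 26, 32, 48 h, centrifuged, supernatant frozen −30 °C. PGE2 in exudate and plasma by ELISA (LOQ 15 pg/mL). CSF PGE2 by solid-phase extraction LC-MS/MS with prostaglandin D2-d4 (LOQ 25–200 pg/mL). Partial AUCs by trapezoidal rule.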

[4] = Pharmacokinetics of etoricoxib in plasma, CSF and tissue exudate; format: in vivo, human; conditions: for Cmax / Tmax / Kp: human, 120 mg; for Kp: CSF/plasma
How it was run: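 Six hip-arthroplasty patients given oral 120 mg at 6:30 a.m. on surgery day and 24 h later. Blood and intrathecal-catheter CSF sampled predose and 1.5–48 h, first 1 mL CSF discarded; drain exudate collected hourly windows. LC-MS/MS with phenazone internal standard, LOQ 0.2 ng/mL, validated 0.2–200 ng/mL. AUC0–24 h by linear trapezoidal method; CSF/plasma ratio from AUCs, maximal ratio from individual concentrations.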

[5] = Patient ratings of post-operative pain, satisfaction and sleep disturbance; format: in vivo, human; conditions: first 24 h; interaction p = 0.036
How it was run: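 Patients dosed orally with 120 mg test compound or placebo on surgery day and next day, double-blind. Global pain and operated-hip pain at rest and passive movement rated on 11-point scale (0 = no pain, 10 = worst) at 4, 8, 12, 24, 26, 32, 48 h. Satisfaction with analgesia on numeric rating scale; sleep disturbance (0–10) at 24, 48, 72 h.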

[6] = Safety: adverse events and blood loss during surgery; format: in vivo, human
[7] = cited from earlier work
[8] = same dose; ref Fletcher et al., [1995]; cited from earlier work
[9] = tissue exudate, 12–24 h, mean, n = 6
[10] = tissue exudate, 24–36 h, mean, n = 6
[11] = tissue exudate, 36–47 h, mean, n = 6

SMILES: Cc1ccc(-c2ncc(Cl)cc2-c2ccc(S(C)(=O)=O)cc2)cn1 [Etoricoxib, etoricoxib]
- IL6 cerebrospinal fluid (w/o R111) AUC (1.5–12 h) ([1]; CSF, 1.5–12 h, mean, n = 6): 340 pg·h/mL
- IL6 cerebrospinal fluid (w/o R111) AUC (12–24 h) ([1]; CSF, 12–24 h, mean, n = 6): 660 pg·h/mL
- IL6 cerebrospinal fluid (w/o R111) AUC (24–36 h) ([1]; CSF, 24–36 h, mean, n = 5): 575 pg·h/mL
- IL6 cerebrospinal fluid (w/o R111) AUC (36–48 h) ([1]; CSF, 36–48 h, mean, n = 5): 436 pg·h/mL
- IL6 plasma AUC (1.5–12 h) ([1]; plasma, 1.5–12 h, mean, n = 6): 435 pg·h/mL
- IL6 plasma AUC (12–24 h) ([1]; plasma, 12–24 h, mean, n = 6): 596 pg·h/mL
- IL6 plasma AUC (24–36 h) ([1]; plasma, 24–36 h, mean, n = 6): 598 pg·h/mL
- IL6 plasma AUC (36–48 h) ([1]; plasma, 36–48 h, mean, n = 6): 409 pg·h/mL
- Time until plasma IL6 returned to preoperative levels ([1]; plasma, time after surgery): ≤ 20 h
- IL6 tissue exudate AUC (4–12 h) ([1]; tissue exudate, 4–12 h, mean, n = 6): 479 ng·h/mL
- IL6 tissue exudate AUC (12–24 h) [1, 9]: 1606 ng·h/mL
- IL6 tissue exudate AUC (24–36 h) [1, 10]: 1200 ng·h/mL
- IL6 tissue exudate AUC (36–47 h) [1, 11]: 861 ng·h/mL
- Demand for piritramide versus placebo ([2]; 2 to 48 h, main effect treatment p = 0.003): significantly higher in the placebo group
- On request local anaesthetic administration versus placebo ([2]; only during the first 12 h post-operatively, main effect treatment p = 0.052): higher in the placebo group
- Concentrations of PGE2 in plasma and CSF ([3]; plasma and CSF, both groups, differences not significant): near or below the LOQ
- PGE2 production in the surgical wound ([3]; preoperative administration): complete blockade
- PGE2 tissue exudate AUC (4–12 h) ([3]; tissue exudate (hip drain), 4–12 h, mean, n = 6): 40 ng·h/mL
- PGE2 tissue exudate AUC (12–24 h) [3, 9]: 48 ng·h/mL
- PGE2 tissue exudate AUC (24–36 h) [3, 10]: 29 ng·h/mL
- PGE2 tissue exudate AUC (36–47 h) [3, 11]: 16 ng·h/mL
- PGE2 concentration in wound fluid ([3]; wound fluid, versus fast increase in placebo group, treatment p = 0.014): remained low throughout
- Cmax ([4]; CSF, po): 160 ng/mL
- Tmax ([4]; CSF, po): 1.5 h
- Kp ([4]; oral, CSF/plasma ratio AUC 0–24 h, individual ratios, mean (range)): 0.041
- Kp ([4]; oral, Maximal CSF/plasma conc. ratio, individual maximal concentration ratio, mean (SD)): 0.122
- Tmax ([4]; oral): < 2 h
- Cmax ([4]; plasma, po): 1880 ng/mL
- Tmax ([4]; plasma, po): 1.5 h
- CSF/plasma ratio AUC 0–48 h ([4]; individual ratios, mean (range), subgroup n = 5): 4.7 (2.8–8.1) ^b %
- tmax for CSF/plasma conc. ratio ([4]; median (range)): 1.75 (1.5–32) h
- Post-operative analgesic satisfaction versus placebo [5]: significantly higher
- Intra-OP BL (blood loss during surgery) ([6]; 120 mg 2 h before surgery, mean (SD), n = 6): 383 (98) mL
- Unwanted drug effects ([6]; either treatment group): not seen
- Absorption, bioavailability and elimination ([7]; ref Agrawal et al., [2003]): fast absorption, high bioavailability and slow elimination

SMILES: Cc1ccc(-c2cc(C(F)(F)F)nn2-c2ccc(S(N)(=O)=O)cc2)cc1 [celecoxib]
- Absorption / bioavailability ([7]; oral, ref Brune et al., [2010]): absorbed slowly and to show variable (low) bioavailability; also recorded: slow and incomplete absorption

SMILES: O=C(c1ccccc1)c1ccc2n1CCC2C(=O)O (stereo not shown) [ketorolac]
- Pain relief with preoperative versus post-operative administration [8]: significantly superior with preoperative administration

Reference: paper PMC3437501 (European Journal of Pain (London, England), 2011)
